Published values pooled from the literature.
Each line is one published result; the experiments were not run side by side.
CDK4 with cyclin D1: Cyclin-dependent kinase 4, with cyclin D1 (CDK4, Homo sapiens, UniProt P11802)
AMY2: Pancreatic alpha-amylase (AMY2, Sus scrofa, UniProt P00690)
CHRM2: Muscarinic acetylcholine receptor M2 (CHRM2, Homo sapiens, UniProt P08172)
CDK4 with cyclin D3: Cyclin-dependent kinase 4, with cyclin D3 (CDK4, Homo sapiens, UniProt P11802)

| Structure (SMILES) | target | test | setting | IC50 |
| --- | --- | --- | --- | --- |
| Cc1c(N2CCOCC2)oc2c(-c3ccc(Nc4ncc5cc(C(=O)N(C)C)n(C6CCCC6)c5n4)cc3F)cccc2c1=O | CDK4 with cyclin D1 | enzyme activity, inhibitor, radiometric | – | 3.3 µM |
| N=C(N)c1ccc(OCCCCCOc2ccc(C(=N)N)cc2)cc1 | Chymotrypsinogen A (Bos taurus, UniProt P00766) | enzyme activity, inhibitor, absorbance | – | > 1750 µM |
| COc1ccc2c(c1)CN(C(=O)CCN1CCC(Cc3ccccc3)CC1)CC[S@@+]2[O-] | Voltage-dependent L-type calcium channel subunit alpha-1C (CACNA1C, Homo sapiens, UniProt Q13936) | ion current, inhibitor, patch clamp | – | > 100 µM |
| CN(C)C(=O)c1cc2cnc(Nc3ccc(-c4ccc5c(=O)cc(N6CCOCC6)oc5c4)c(F)c3)nc2n1C1CCCC1 | CDK4 with cyclin D1 | enzyme activity, inhibitor, radiometric | – | 0.0123 µM |
| O=c1cc(-c2ccc(O)c(O)c2)oc2c(Br)c(O)c(Br)c(O)c12 | AMY2 | enzyme activity, inhibitor | – | 0.99 µM |
| CN(C)C(=O)c1cc2cnc(Nc3ccc(-c4cccc5c(=O)cc(N6CCOCC6)oc45)c(F)c3)nc2n1C1CCCC1 | CDK4 with cyclin D1 | enzyme activity, inhibitor, radiometric | – | 0.116 µM |
| NC(=O)c1nnn(Cc2cc(Cl)c(C(=O)c3ccc(Cl)cc3)c(Cl)c2)c1N | CHRM2 | cAMP, antagonist | – | 1.85 µM |
| O=c1c(O)c(-c2ccc(O)c(O)c2)oc2c(Br)c(O)c(Br)c(O)c12 | AMY2 | enzyme activity, inhibitor | – | 19.9 µM |
| O=C(CCNC(=O)CNC(=O)CC(c1ccccc1)(c1ccccc1)c1ccccc1)NCC1CCN(Cc2ccc(F)cc2)CC1 | CHRM2 | ligand displacement, radioligand | cell membranes | 6.4 µM |
| CN(C)C(=O)c1cc2cnc(Nc3ccc(-c4cccc5c(=O)cc(N6CCOCC6)oc45)cn3)nc2n1C1CCCC1 | CDK4 with cyclin D1 | enzyme activity, inhibitor, radiometric | – | 0.46 µM |
| O=c1c(O)c(-c2ccc(O)cc2)oc2cc(O)cc(O)c12 | AMY2 | enzyme activity, inhibitor | – | 10.4 µM |
| CNS(=O)(=O)c1ccc(Nc2ncc(C(F)(F)F)c(N3CCC[C@](C)(O)C3)n2)c(C)c1 | CDK4 with cyclin D3 | enzyme activity, inhibitor, radiometric | – | 0.827 µM |
| CN(C)C(=O)c1cc2cnc(Nc3ccc4c(=O)cc(N5CCOCC5)oc4c3)nc2n1C1CCCC1 | CDK4 with cyclin D1 | enzyme activity, inhibitor, radiometric | – | 0.0042 µM |
| CNS(=O)(=O)c1ccc(Nc2ncc3cc(Cl)c(=O)n(C4CCCC4)c3n2)c(C)c1 | CDK4 with cyclin D3 | enzyme activity, inhibitor, radiometric | – | 0.022 µM |
| CC(C)(C)NS(=O)(=O)c1cccc(C(=O)N2CC3(CCC4(CC4)CC3)c3cc(NS(C)(=O)=O)ccc32)c1 | Kinesin-like protein KIF18B (Homo sapiens, UniProt Q86Y91) | ATPase activity, inhibitor | – | > 100 µM |
| CNS(=O)(=O)c1ccc(Nc2ncc(C(F)(F)F)c(N3CCC(C)(O)CC3)n2)c(C)c1 | CDK4 with cyclin D3 | enzyme activity, inhibitor, radiometric | – | 0.201 µM |
| O=C(CCNC(=O)CNC(=O)CC(c1ccccc1)(c1ccccc1)c1ccccc1)NC[C@@H]1CCCN(Cc2cccnc2F)C1 | CHRM2 | ligand displacement, radioligand | cell membranes | > 30 µM |
| CNS(=O)(=O)c1ccc(Nc2ncc(C(F)(F)F)c([C@H]3CC[C@@](C)(O)CC3)n2)c(C)c1 | CDK4 with cyclin D3 | enzyme activity, inhibitor, radiometric | – | 3.47 µM |
| Cc1cc(O)c(-c2ccc([C@@H](C)CN(C)C)cc2)c2c1[nH]c(=O)c1sccc12 | Cyclin-dependent kinase 19, with cyclin C (CDK19, Homo sapiens, UniProt Q9BWU1) | enzyme activity, inhibitor | – | > 1 µM |
